Experimental data from paper PMC11145139 (RSC Advances, 2024).
Converted amounts (≈) assume the structure as drawn. Residues, ends and D or L forms follow the SMILES beside them.

Assays:
Type in all cases: cell-based
[1] = tested on: Escherichia coli MTCC 443; experiment: Antibacterial activity, Mueller Hinton Broth microdilution MIC; settings: for Potency relative to standard drug Ampicillin against E. coli: ratio of MIC values vs Ampicillin (MIC 100 μg mL^−1)
[2] = tested on: Aspergillus niger MTCC 282; experiment: Antifungal activity, Muller Hinton Broth dilution MIC; settings: for MIC (anti-fungicidal activity) A. n.: Aspergillus niger MTCC 282, Muller Hinton Broth dilution, Sabouraud's dextrose broth, 28 °C, aerobic, 48 hours, triplicate experiments
In short: (§1)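 Broth dilution in Mueller Hinton medium. Test compounds were screened in triplicate at 1000, 500, 250 and 200 μg mL−1; actives were diluted further and retested. Fungal growth was followed in Sabouraud's dextrose broth at 28 °C, aerobic, for 48 h. MIC was taken as the lowest concentration preventing visible growth. Nystatin served as reference standard. Stocks were kept at −70 °C in trypticase-soy broth with 20% glycerol and subcultured three times before use.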

[3] = tested on: Candida albicans MTCC 227; experiment: as above; settings: for MIC (anti-fungicidal activity) C. a.: Candida albicans MTCC 227, Muller Hinton Broth dilution, Sabouraud's dextrose broth, 28 °C, aerobic, 48 hours, triplicate experiments
In short: as §1

[4] = tested on: Staphylococcus aureus MTCC 96; experiment: Antibacterial activity, Mueller Hinton Broth microdilution MIC; settings: vs Ampicillin (MIC 250 μg mL^−1)
[5] = tested on: Pseudomonas aeruginosa MTCC 1688; experiment: as above; settings: ratio of MIC values vs Ampicillin (MIC 100 μg mL^−1)
[6] = tested on: Streptococcus pyogenes MTCC 442; experiment: as above; settings: ratio of MIC values vs standard drug (MIC 100 μg mL^−1)
[7] = vs Nystatin (active at 100 μg mL^−1)

MIC ([1]; Escherichia coli, MTCC443, 48 h, read-out: MIC (anti-bacterial activity) E. c.) [µg/mL]	SMILES	MIC (anti-fungicidal activity) A. n. [2] [µg/mL]	MIC (anti-fungicidal activity) C. a. [3] [µg/mL]	Potency relative to control drug Ampicillin against Staphylococcus aureus [4]	Potency relative to standard drug Ampicillin against E. coli [1]	Potency relative to standard drug Ampicillin against P. aeruginosa [5] [times]	Potency relative to standard drug Ampicillin against Streptococcus pyogenes [6]	Potency relative to Nystatin against Aspergillus niger [2, 7]	Potency relative to Nystatin against Candida albicans [3, 7]
100 (≈ 286 µM)	CC1(C)S[C@@H]2[C@H](NC(=O)[C@H](N)c3ccccc3)C(=O)N2[C@H]1C(=O)O [Ampicillin, reference compound]	–	–	–	–	–	–	–	–
–	N=C(N)NCCC[C@H](NC(=O)[C@H](Cc1c[nH]cn1)NC(=O)[C@@H]1CCCN1C(=O)[C@H](CS)NC(=O)CN)C(=O)N[C@@H](CS)C(=O)O [Compound 7a, H-Gly-Cys-Pro-His-Arg-Cys-OH] (H-GCPHRC-OH)	65 (≈ 96.8 µM)	60 (≈ 89.3 µM)	–	–	–	–	–	–
–	C[C@H](N)C(=O)N[C@@H](CS)C(=O)N1CCC[C@H]1C(=O)N[C@@H](Cc1c[nH]cn1)C(=O)N[C@@H](CCCNC(=N)N)C(=O)N[C@@H](CS)C(=O)O [Compound 7b, H-Ala-Cys-Pro-His-Arg-Cys-OH] (H-ACPHRC-OH)	50 (≈ 72.9 µM)	55 (≈ 80.2 µM)	almost twice potent	around 2 times	2	–	–	–
–	CC(C)[C@H](N)C(=O)N[C@@H](CS)C(=O)N1CCC[C@H]1C(=O)N[C@@H](Cc1c[nH]cn1)C(=O)N[C@@H](CCCNC(=N)N)C(=O)N[C@@H](CS)C(=O)O [Compound 7c, H-Val-Cys-Pro-His-Arg-Cys-OH] (H-VCPHRC-OH)	40 (≈ 56 µM)	35 (≈ 49 µM)	almost twice potent	2.5 times	2	2 times	–	–
–	CC(C)C[C@H](N)C(=O)N[C@@H](CS)C(=O)N1CCC[C@H]1C(=O)N[C@@H](Cc1c[nH]cn1)C(=O)N[C@@H](CCCNC(=N)N)C(=O)N[C@@H](CS)C(=O)O [Compound 7d, H-Leu-Cys-Pro-His-Arg-Cys-OH] (H-LCPHRC-OH)	35 (≈ 48.1 µM)	20 (≈ 27.5 µM)	–	4 times	2.5	five time more potent	almost three times more potent	five times more potent
–	N=C(N)NCCC[C@H](NC(=O)[C@H](Cc1c[nH]cn1)NC(=O)[C@@H]1CCCN1C(=O)[C@H](CS)NC(=O)[C@@H]1CCCN1)C(=O)N[C@@H](CS)C(=O)O [Compound 7e, H-Pro-Cys-Pro-His-Arg-Cys-OH] (H-PCPHRC-OH)	55 (≈ 77.3 µM)	50 (≈ 70.2 µM)	almost twice potent	around 2 times	–	–	–	–
–	N=C(N)NCCC[C@H](NC(=O)[C@H](Cc1c[nH]cn1)NC(=O)[C@@H]1CCCN1C(=O)[C@H](CS)NC(=O)[C@@H](N)Cc1ccc(O)cc1)C(=O)N[C@@H](CS)C(=O)O [Compound 7f, H-Tyr-Cys-Pro-His-Arg-Cys-OH] (H-YCPHRC-OH)	50 (≈ 64.3 µM)	40 (≈ 51.4 µM)	almost twice potent	around 2 times	2	–	–	–
–	C[C@@H]1[C@H](O)[C@@H](C)/C=C/C=C/CC/C=C/C=C/C=C/C=C/C(O[C@H]2O[C@H](C)[C@@H](O)[C@H](N)[C@@H]2O)CC2O[C@](O)(CC(O)C(O)CCC(O)CC(O)CC(O)CC(=O)O[C@H]1C)CC(O)C2C(=O)O (some centres unmarked) [Nystatin, reference compound]	100 (≈ 108 µM)	100 (≈ 108 µM)	–	–	–	–	–	–
